Assay results collected from several papers.
Each line is one published result; the experiments were not run side by side.
Medium: plasma

Structure (SMILES) | host | route | dose | setting | measurement | value
CN(C)C1(CNC(=O)c2ccc3c(c2)CCN3C(=O)c2ccccc2)CCOCC1 | male CD-1 mouse | intraperitoneal | 30 mg/kg | – | AUC(0-inf) | 246 ng·h/mL
COc1cc(C(=O)c2nc(-c3cccc4[nH]ccc34)c[nH]2)cc(OC)c1OC | male CD-1 mouse | intraperitoneal | 15 mg/kg | – | AUC(0-t) | 1510 ng·h/mL
CC(C)=CCC[C@](C)(O[C@@H]1O[C@H](CO)[C@@H](O)[C@H](O)[C@H]1O)[C@H]1CC[C@]2(C)[C@@H]1[C@H](O)C[C@@H]1[C@@]3(C)CC[C@H](O)C(C)(C)[C@@H]3CC[C@]12C | mouse | oral | 10 mg/kg | – | AUC(0-t) | 655 ng·h/mL
C[C@@H](O)[C@@H]1NC(=O)CNC(=O)[C@H](Cc2c[nH]cn2)NC(=O)[C@H](Cc2c[nH]c3ccccc23)NC(=O)[C@H](CC(N)=O)NC(=O)CNC(=O)C[C@@H](C(=O)N[C@@H](Cc2c[nH]c3ccccc23)C(=O)N[C@@H](Cc2ccccc2)C(=O)N[C@@H](Cc2ccccc2)C(=O)N[C@@H](CC(N)=O)C(=O)N[C@@H](Cc2ccc(O)cc2)C(=O)N[C@@H](Cc2ccc(O)cc2)C(=O)N[C@@H](Cc2c[nH]c3ccccc23)C(=O)O)NC(=O)[C@@H]2CCCN2C(=O)[C@H](CO)NC1=O | mouse | intravenous | 3 mg/kg | – | AUC(0-t) | 35100 ng·h/mL
CC[C@H](C)[C@H](NC(=O)[C@H](Cc1ccccc1)NC(=O)[C@H](CCC(=O)O)NC(=O)[C@H](CCCCN)NC(=O)[C@H](C)NC(=O)[C@H](C)NC(=O)[C@H](CCC(N)=O)NC(=O)CNC(=O)[C@H](CCC(=O)O)NC(=O)[C@H](CC(C)C)NC(=O)[C@H](Cc1ccc(O)cc1)NC(=O)[C@H](CO)NC(=O)[C@H](CO)NC(=O)[C@@H](NC(=O)[C@H](CC(=O)O)NC(=O)[C@H](CO)NC(=O)[C@@H](NC(=O)[C@H](Cc1ccccc1)NC(=O)[C@@H](NC(=O)CNC(=O)[C@H](CCC(=O)O)NC(=O)[C@H](C)NC(=O)N(N)Cc1c[nH]cn1)[C@@H](C)O)[C@@H](C)O)C(C)C)C(=O)N[C@@H](C)C(=O)N[C@@H](Cc1c[nH]c2ccccc12)C(=O)N[C@@H](CC(C)C)C(=O)N[C@H](C(=O)N[C@@H](CCCNC(=N)N)C(=O)NCC(=O)N[C@@H](CCCNC(=N)N)C(=O)NCC(=O)O)C(C)C | male CD-1 mouse | intravenous | 1 mg/kg | single dose | AUC(0-t) | 2390 ng·h/mL
N=C(N)NCCC[C@H](NC(=O)[C@H](Cc1ccccc1)NC(=O)[C@H](CCC(N)=O)NC(=O)OCc1ccccc1)C(=O)c1nccs1 | female C57BL/6 mouse | intravenous | 5 mg/kg | – | AUC(0-t) | 1180 ng·h/mL
O=C1CCC(N2Cc3c(ccc4c3OCC43CCN(Cc4ccccc4)CC3)C2=O)C(=O)N1 (stereo not drawn) | male CD-1 mouse | oral | 3 mg/kg | – | AUC(0-inf) | 1340 ng·h/mL
CCOC(=O)c1c(NC(=O)CNC(C)C)sc2c1CCCCC2 | male mouse | intraperitoneal | 100 mg/kg | single dose | AUC(0-t) | 19300 ng·h/mL
CC(C)[C@]12O[C@H]1[C@@H]1O[C@]13[C@]1(O[C@H]1C[C@H]1C4=C(CC[C@@]13C)C(=O)OC4)[C@@H]2O | SCID mouse | intravenous | 0.6 mg/kg | – | AUC(0-inf) | 619 ng·h/mL
